# Measurements collected from several papers.
# Mode: agonist
# GPR84: G-protein coupled receptor 84 (GPR84, Homo sapiens, UniProt Q9NQS5)
# Peroxisome proliferator-activated receptor alpha: Peroxisome proliferator-activated receptor alpha (Rattus norvegicus, UniProt P37230)
# AVPR2: Vasopressin V2 receptor (AVPR2, Homo sapiens, UniProt P30518)
# Neuromedin-U receptor 2: Neuromedin-U receptor 2 (Mus musculus, UniProt Q8BZ39)
# MC3R: Melanocortin receptor 3 (MC3R, Homo sapiens, UniProt P41968)
# DRD2: D(2) dopamine receptor (DRD2, Homo sapiens, UniProt P14416)
Structure (SMILES),target,observed,technique,EC50
CCCCCCCCCNc1cc(=O)[nH]c(=O)[nH]1,GPR84,cAMP,,30.2 nM
C[C@H](NC(=O)Cc1ccccc1)C(=O)N[C@H](Cc1c[nH]c2ccccc12)C(=O)NCCc1ccccc1,"Bombesin receptor subtype-3 (Brs3, Rattus norvegicus, UniProt Q8K418)",calcium signal,fluorescence,110 nM
Cc1ccc(C)c(OCCCC(C)(C)C(=O)O)c1,Peroxisome proliferator-activated receptor alpha,reporter gene,luciferase,122000 nM
O=Nc1c(NCCCc2ccccc2)[nH]c(=O)[nH]c1=O,GPR84,cAMP,,1500 nM
NCCCC[C@H](NC(=O)[C@@H]1CCCN1C(=O)[C@@H]1CSSC[C@H](N)C(=O)N[C@@H](Cc2ccc(O)cc2)C(=O)N[C@@H](Cc2ccccc2)C(=O)N[C@@H](CCC(N)=O)C(=O)N[C@@H](CC(N)=O)C(=O)N1)C(=O)NCC(N)=O,AVPR2,cAMP,TR-FRET,0.024 nM
CC(C)C[C@H](NC(=O)[C@H](Cc1ccccc1)NC(=O)[C@@H](N)Cc1ccc(O)cc1)C(=O)N[C@@H](Cc1ccccc1)C(=O)N[C@@H](CCCNC(=N)N)C(=O)N1CCC[C@H]1C(=O)N[C@@H](CCCNC(=N)N)C(=O)N[C@@H](CC(N)=O)C(N)=O,Neuromedin-U receptor 2,β-arrestin recruitment,,8.32 nM
NCCCC[C@H](NC(=O)[C@@H]1CCCN1C(=O)[C@@H]1CSSC[C@H](NC(=O)CNC(=O)CNC(=O)CN)C(=O)N[C@@H](Cc2ccc(O)cc2)C(=O)N[C@@H](Cc2ccccc2)C(=O)N[C@@H](CCC(N)=O)C(=O)N[C@@H](CC(N)=O)C(=O)N1)C(=O)NCC(N)=O,AVPR2,cAMP,TR-FRET,28 nM
CCCCCCCCCCNc1cc(O)nc(O)n1,GPR84,cAMP,,20.9 nM
CC(C)C[C@H](NC(=O)[C@H](Cc1ccccc1)NC(=O)[C@H](Cc1ccc(O)cc1)NC(=O)CNC(=O)[C@H](CCCNC(=N)N)NC(=O)[C@H](CO)NC(=O)[C@H](CCC(N)=O)NC(=O)[C@H](CO)NC(=O)[C@H](C)NC(=O)[C@H](Cc1ccccc1)NC(=O)[C@@H]1CCCN1C(=O)[C@H](CO)NC(=O)[C@H](CCC(N)=O)NC(=O)[C@H](Cc1ccccc1)NC(=O)[C@H](CCC(=O)O)NC(=O)[C@H](CCC(=O)O)NC(=O)[C@H](CC(=O)O)NC(=O)[C@@H](NC(=O)[C@H](CCCNC(=N)N)NC(=O)[C@@H](N)Cc1ccccc1)C(C)C)C(=O)N[C@@H](Cc1ccccc1)C(=O)N[C@@H](CCCNC(=N)N)C(=O)N1CCC[C@H]1C(=O)N[C@@H](CCCNC(=N)N)C(=O)N[C@@H](CC(N)=O)C(N)=O,Neuromedin-U receptor 2,β-arrestin recruitment,,0.331 nM
CC(=O)N[C@H]1CSSC[C@@H](C(=O)N[C@@H](Cc2c[nH]c3ccccc23)C(N)=O)NC(=O)[C@@H](Cc2ccccc2)NC(=O)[C@H](CCCNC(=N)N)NC1=O,MC3R,cAMP,,2400 nM
CC(C)=CCNc1ncnc2c1ncn2[C@@H]1O[C@H](CO)[C@@H](O)[C@H]1O,"Adenosine receptor A3 (ADORA3, Homo sapiens, UniProt P0DMS8)",cAMP,,2000 nM
CCCC[C@H](NC(=O)[C@H](CO)NC(=O)[C@H](Cc1ccc(O)cc1)NC(=O)[C@H](CO)NC(C)=O)C(=O)N[C@@H](CCC(=O)O)C(=O)N[C@@H](Cc1c[nH]cn1)C(=O)N[C@@H](C)C(=O)N[C@@H](CCCNC(=N)N)C(=O)N[C@@H](Cc1c[nH]c2ccccc12)C(=O)NCC(=O)N[C@@H](CCCCN)C(=O)N1CCC[C@H]1C(=O)N[C@H](C(=O)NCC(=O)N[C@@H](CCCCN)C(=O)N[C@@H](CCCCN)C(=O)N[C@@H](CCCNC(=N)N)C(N)=O)C(C)C,MC3R,cAMP,,165 nM
CNc1nc2cc(OCCCCN3CCN(c4cccc5ccc(C)nc45)CC3)ccc2s1,DRD2,cAMP,luciferase,28 nM
O=c1cc(NCCc2cccc(F)c2)[nH]c(=O)[nH]1,GPR84,cAMP,,389 nM
CC(C)(Oc1ccc(C(=O)c2ccc(Cl)cc2)cc1)C(=O)O,Peroxisome proliferator-activated receptor alpha,reporter gene,luciferase,194000 nM
FC(F)(F)c1nc2cc(OCCCCN3CCN(c4cccc(Cl)c4Cl)CC3)ccc2s1,DRD2,β-arrestin recruitment,,160 nM
O=c1[nH]c(NCCc2ccc(Br)cc2)c(Br)c(=O)[nH]1,GPR84,cAMP,,372 nM
